Screens deposited in PubChem BioAssay by several laboratories.
An excerpt weighted towards active compounds, which were near 12% of everything screened.
CHOP inhibitor: inhibitors of CHOP promoter induction, primary screen, cell-based, unfolded protein response, luciferase reporter; CHO-K1 CHOP-promoter luciferase, tunicamycin-induced, 15-18 h; inhibition, % at 10 µM; 3.8% of 220,000 active;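 active means compounds that reduced the stress-induced luciferase reporter signal by more than about 70% of percent inhibition, limit read from the data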;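 further: 0% = tunicamycin plus vehicle and 100% = wells without tunicamycin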
L major viab: Leishmania major promastigote growth inhibition, primary screen | Leishmania major promastigotes, resazurin fluorescence viability | inhibition, % at 10 µM | 9% of 200,000 active | AID 1063, 2008; in the data active means inhibition above about 50%;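 further: promastigotes grown with compound for 44 hours at 28 °C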
Dynein cargo inh: inhibitors of GR-EGFP nuclear translocation, primary screen, dynein cargo transport inhibitor project, imaging, high-content, 3617.4 mouse cells. test concentration mostly 20 µM; stimulated with dexamethasone, 1 µM; active compounds read low. z-score, hits read low. AID 1381, 2008. 0.47% of 220,000 active;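 active means plate z-score of nuclear minus cytoplasmic receptor signal below a set negative limit, without overly bright fluorescence or cell loss, cut at about -3.5 in these data, passing the limit was not always enough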;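 further: z-score of nuclear minus cytoplasmic ring GR-EGFP intensity difference per well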
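medium = tetracycline-free induction medium containing charcoal-stripped FBS | also added = 1.0 µM final dexamethasone stimulus | schedule = 48 h induction, 1 h compound, 30 min dex at 37 °C | technique = fixed, Hoechst-stained cells imaged at 10x for EGFP | measure = GR-EGFP nuclear translocation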
Autophagy HCS: autophagy modulators in MEF cells, primary screen, imaging, high-content, MEF GFP-LC3; MEF GFP-LC3 puncta imaging; test concentration mostly 10 µM; calls only at 10 µM (by protocol); 0.98% of 190,000 active; AID 463193, 2010;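 active means percentage of spot-positive cells more than 3 SD above its plate mean, without a fluorescence outlier flag or 80% toxicity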;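 further: spot-positive cell cutoff set from DMSO-treated cells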
MT stabilizer: microtubule stabilizers in HeLa cells, primary screen, imaging, high-content imaging; HeLa tubulin immunostaining HCS, 24 h; share of cells brighter than vehicle mean+2SD; % tubulin-high responders, % at 10 µM; 0.83% of 200,000 active;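 active means plate Z-score above 3 for both tubulin-high and condensed-nucleus cell shares, with cell loss under 80%, at 10 µM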;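 further: anti alpha tubulin signal scored within the nucleus-defined area of each cell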
bCat nuc transl: modulators of beta-catenin nuclear translocation, primary screen, imaging, HeLa cells, immunofluorescence, high-content. 0.3% of 190,000 active. AID 1665, 2009. nuclear translocation activity, % at 5 µM;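 active means nuclear translocation activity above 50% at 5 µM, with a well cell count of 50 or more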;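 further: per-cell ratio of nuclear to cytoplasmic median beta-catenin stain intensity; plate controls were DMSO negative control for no effect and GSK-3 inhibitor IX positive control for full effect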
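test system = HeLa cells, endogenous beta-catenin | dosing = single 5 µM dose plus 0.02–20 µM confirmation series | times = compound treatment 24 h, 37°C, 5% CO2 | technique = beta-catenin immunofluorescence imaging with DAPI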
An asterisk follows results filed as active; i = inactive; . = no result shown; + = active, no number.

SMILES	CHOP inhibitor	L major viab	Dynein cargo inh	Autophagy HCS	MT stabilizer	bCat nuc transl
CCOc1ccc(Nc2nc(NCCN3CCOCC3)nc(OC)n2)cc1	-12	10	0.088	i	32	0
COc1ccc(N=C2SC(CC(=O)Nc3ccc(F)cc3)C(=O)N2Cc2ccco2)cc1 (stereo not given)	58	21	-0.51	i	4	0
O=C(N/N=C/c1cccs1)c1cc(-c2cccc3ccccc23)n[nH]1	14	12	-0.84	i	20	120*
CS(=O)(=O)CCC(C(=O)OCc1ccc(Br)cc1)N1C(=O)c2ccccc2C1=O (stereo not given)	34	-8	-0.26	i	7	-2
CCC(=O)c1ccc(OCC(=O)NCC2(N3CCCCC3)CCCCC2)cc1	24	18	3.2	i	2	-1
CNC(=O)c1ccccc1NC(=O)c1c(O)c2c([nH]c1=O)CCCC2	8	14	0.48	i	3	.
O=S(=O)(c1ccc(-c2ccon2)s1)N1CCN(c2ccccn2)CC1	16	.	0.48	.	.	1
CCOC(=O)CN1CCS(=O)(=O)CC1	9	-5	-0.53	i	4	1
O=C(C[n+]1cnn(CC(=O)c2ccc(Cl)cc2Cl)c1)c1ccc([N+](=O)[O-])cc1	11	83*	-0.55	i	3	0
COc1ncnc2c1oc1nc(CC(C)C)c3c(c12)CCCC3	53	7	-0.21	i	2	-2
O=c1c2cnn(-c3ccccc3)c2nc(-c2cccs2)n1-c1cccc(Cl)c1	30	18	0.17	i	3	3
CC(=O)NC(=S)Nc1ccc(NC(=S)NC(=O)/C=C/c2ccco2)cc1	8	.	-0.46	.	.	2
O=C(Nc1cccc(Cl)c1)c1ccc(F)c(S(=O)(=O)N2CCN(c3ccccn3)CC2)c1	74*	13	-0.98	i	4	-4
Cc1ccc(NCC(=O)NNC2=NCCC2)c(C)c1	-14	-3	0.12	i	2	0
Cc1cc(C)c(NC(=O)C(C)Sc2nnc(-c3ccco3)n2-c2ccccc2)c(C)c1 (stereo not given)	29	8	-0.15	i	4	-1
CC(=O)Nc1cccc(Oc2ncccc2[N+](=O)[O-])c1	-3	.	0.085	.	.	2
CCN(CC)CCNC(=O)c1cc2c(-c3ccc(Cl)cc3)nn(C)c2s1	26	100*	-0.82	+	3	.
Cc1nc(N2CCCCC2)c2c(C)c(C(=O)Nc3ccccc3C(F)(F)F)sc2n1	71*	42	-0.2	i	2	0
COc1ccc(/C=C/C(=O)Oc2cccc(/C=N/NC(=O)Cc3ccc(Br)cc3)c2)cc1	71*	.	-0.093	.	.	-1
CC(SC1=NCCS1)C(=O)Nc1nnc(-c2ccc(Br)cc2)s1 (stereo not given)	86*	24	-1.9	i	7	-1
CCN1CCN(Cc2ccc(OCc3ccccc3)cc2)CC1	1	92*	-1.3	i	2	.
NC(=O)c1c(-c2ccc(Cl)cc2Cl)csc1NC(=O)Cc1ccccc1	73*	47	-0.65	i	1	-3
CCN1C(=O)/C(=C/c2ccc(N3CCCC3)cc2)NC1=S	36	42	-2.1	+	2	-2
Cc1ccc(Oc2ccc(-c3nnc(-c4ccccc4)o3)cc2[N+](=O)[O-])cc1C	48	60*	-0.15	i	1	1
Cc1cc(O)c2/c(=N\N)c(-c3csc(C)n3)coc2c1	3	.	-0.3	.	.	0
SMILES	CHOP inhibitor	L major viab	Dynein cargo inh	Autophagy HCS	MT stabilizer	bCat nuc transl
OCCC1CN(Cc2ccn[nH]2)CCN1Cc1ccc(F)c(F)c1 (stereo not given)	-5	-4	0.19	i	3	-2
O=C(N/N=C/C(Br)=C/c1ccccc1)c1ccncc1	-23	.	-0.97	.	.	-4
CC(C)Cn1c(SCC(=O)N2CCc3ccccc3C2)nc2cc(Cl)ccc2c1=O	46	91*	-0.95	i	4	-2
O=C(NNC1=Nc2cccc3cccc1c23)c1ccccc1Br	90*	53*	0.37	i	5	2
O=C1c2cccc3cccc(c23)C(=O)N1/N=C/c1ccc(O)cc1O	70*	17	0.52	i	3	0
CCOC(=O)c1c(NC(=O)CSc2ncnc3ccccc23)sc(C(C)=O)c1C	75*	80*	-0.76	i	3	2
CC(C)CNC(=O)COc1cccc(C(=O)NCc2ccccc2)c1	29	52*	-0.28	i	2	-1
O=C(NCCN1CCOCC1)c1ccc2c(c1)N(Cc1ccccc1F)C(=O)c1ccccc1S2	8	100*	0.6	+	1	-1
Cc1ccc(F)cc1NC(=O)C12CC3CC(C1)CC(n1cnc([N+](=O)[O-])n1)(C3)C2	6	67*	-0.1	i	3	-1
O=C(CNS(=O)(=O)c1cccc(Cl)c1)OCc1csc(-c2ccccc2)n1	90*	-1	0.55	i	2	-3
Cc1cc(=O)oc(C)c1C(=O)Nc1cccnc1Cl	-3	.	-0.019	.	.	0
CCOC(=O)c1ccc2c(c1)nc(SCc1cn3ccsc3n1)n2CC	28	99*	-0.67	i	1	-1
Cc1ccccc1NC(c1cccc(Cl)c1)c1nnnn1C1CCCCC1 (stereo not given)	87*	47	-0.76	i	4	.
Cc1ccc(-c2cc(C(=O)OCC(=O)Nc3cc(C)on3)c3ccccc3n2)c(C)c1	89*	4	-0.15	i	6	-3
CCOc1cc(C(=O)OCC(=O)Nc2ncc(Cl)c(C)c2Cl)ccc1OCC(=O)N1CCOCC1	7	-4	-0.68	i	6	-1
CCc1ccc(NC(=O)/C(C#N)=C/c2cc3ccc(C)cc3nc2N2CCOCC2)cc1	34	2	-0.36	+	3	.
CN(C)c1nnnn1-c1ccc(Oc2ncc(C(F)(F)F)cc2Cl)cc1	21	-7	2.5	i	3	0
Nc1nonc1C(=O)NCCNCc1ccccc1	32	-6	-0.54	i	2	1
CC(C)CN(C)C(=O)CCc1nnc(Cc2cccc(C(F)(F)F)c2)o1	3	-5	0.92	i	4	2
CCCOc1cccc(-c2nn(-c3ccccc3)cc2/C=C(\C#N)C(=O)NCCCn2ccnc2)c1	35	89*	0.27	i	4	1
COc1cccc(C2CC(c3c(Cl)cccc3Cl)n3nc(N)nc3N2)c1 (stereo not given)	-31	-1	-0.4	.	5	-1
